ChEMBL document CHEMBL1148178, “Dicranin, an antimicrobial and 15-lipoxygenase inhibitor from the moss Dicranum scoparium” (1993)
Active and inactive are the calls of the source. The rule behind the calls is not given here.

Key:
Bacillus cereus [1] = assay: Bactericidal activity against Bacillus cereus NCIB 3329 at 50 ug/ml by liquid culture assay; type: functional, organism-based
Procedure, shortened: (§1)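 Wells hold brain heart infusion (200 µl) plus 50 µl inoculum at 10³–10⁵ cfu/ml, with dicranin added as the sodium salt in water (10–200 μg/ml tested). Cultures are incubated at the strain's optimal growth temperature. Duplicate 100 µl samples are taken at 0, 2, 4, 6, 8 and 24 h, diluted in tryptone salt to 10–500 bacteria/plate, plated on plate count agar, and colonies counted after 24 h.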

Escherichia coli = assay: Antibacterial activity against Escherichia coli B74-1 at 1 mg/disk after 24 hrs by disk diffusion assay; type: functional, organism-based
Procedure, shortened: (§2)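 Sterile 6 mm filter-paper disc bearing sample set in the centre of a Petri dish of 15 ml plate count agar. Overlaid with 3 ml soft nutrient agar (nutrient broth + 0.7% agar) seeded with 1% of a 16–18 h culture of the test strain. Read-out is the diameter of the growth-free zone around the disc.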

Enterococcus faecalis [2] = assay: Antibacterial activity against Streptococcus faecalis NCIB 775 at 10 ug/disk after 24 hrs by disk diffusion assay; type: functional; conditions: read-out: Diameter of inhibition zone; procedure, shortened: as §2
Bacillus subtilis [3] = assay: Antibacterial activity against Bacillus subtilis NCIB 3610 at 50 ug/disk after 24 hrs by disk diffusion assay; type: functional; conditions: read-out: Diameter of inhibition zone; procedure, shortened: as §2
Enterococcus faecalis [4] = assay: Antibacterial activity against Streptococcus faecalis NCIB 775 at 75 ug/disk after 24 hrs by disk diffusion assay; type: functional; conditions: read-out: Diameter of inhibition zone
Procedure, shortened: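 Test material loaded onto 6 mm sterile filter-paper discs. Each disc sits at the centre of a plate of 15 ml plate count agar overlaid with 3 ml soft nutrient agar (nutrient broth + 0.7% agar) carrying 1% of a 16–18 h culture. Activity is read as the diameter of the no-growth zone around the disc.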

Bacillus subtilis [5] = assay: Antibacterial activity against Bacillus subtilis NCIB 3610 at 100 ug/disk after 24 hrs by disk diffusion assay; type: functional; conditions: read-out: Diameter of inhibition zone; procedure, shortened: as §2
[6] = test system: Geobacillus stearothermophilus; assay: Bacteriostatic activity against Bacillus stearothermophilus NCA 1518 at 50 to 150 ug/ml after 4 hrs by liquid culture assay; type: functional, organism-based; procedure, shortened: as §1
Bacillus cereus [7] = assay: Bactericidal activity against Bacillus cereus NCIB 3329 at 100 ug/ml upto 4 hrs by liquid culture assay; type: functional, organism-based; procedure, shortened: as §1
Staphylococcus aureus [8] = assay: Antibacterial activity against Staphylococcus aureus T-AQ 49/YF29 at 250 ug/disk after 24 hrs by disk diffusion assay; type: functional; conditions: read-out: Diameter of inhibition zone; procedure, shortened: as §2
Bacillus cereus [9] = assay: Antibacterial activity against Bacillus cereus NCIB 3329 at 1000 ug/disk after 24 hrs by disk diffusion assay; type: functional; conditions: read-out: Diameter of inhibition zone; procedure, shortened: as §2
[10] = test system: Geobacillus stearothermophilus; assay: Antibacterial activity against Bacillus stearothermophilus NCA 1518 at 25 ug/disk after 24 hrs by disk diffusion assay; type: functional; conditions: read-out: Diameter of inhibition zone; procedure, shortened: as §2
Bacillus subtilis [11] = assay: Antibacterial activity against Bacillus subtilis NCIB 3610 at 250 ug/disk after 24 hrs by disk diffusion assay; type: functional; conditions: read-out: Diameter of inhibition zone; procedure, shortened: as §2
[12] = test system: Geobacillus stearothermophilus; assay: Bactericidal activity against Bacillus stearothermophilus NCA 1518 at 50 to 150 ug/ml upto 4 hrs by liquid culture assay; type: functional, organism-based; procedure, shortened: as §1
Salmonella typhimurium = assay: Antibacterial activity against Salmonella Typhimurium NCIB 10248 at 1 mg/disk after 24 hrs by disk diffusion assay; type: functional, organism-based; conditions: Salmonella enterica subsp. enterica serovar Typhimurium; procedure, shortened: as §2
Staphylococcus aureus [13] = assay: Antibacterial activity against Staphylococcus aureus T-AQ 49/YF29 at 500 ug/disk after 24 hrs by disk diffusion assay; type: functional; conditions: read-out: Diameter of inhibition zone; procedure, shortened: as §2
Bacillus cereus [14] = assay: Antibacterial activity against Bacillus cereus NCIB 3329 at 75 ug/disk after 24 hrs by disk diffusion assay; type: functional; conditions: read-out: Diameter of inhibition zone; procedure, shortened: as §2
[15] = test system: Geobacillus stearothermophilus; assay: Antibacterial activity against Bacillus stearothermophilus NCA 1518 at 100 ug/disk after 24 hrs by disk diffusion assay; type: functional; conditions: read-out: Diameter of inhibition zone; procedure, shortened: as §2
Bacillus cereus [16] = assay: Antibacterial activity against Bacillus cereus NCIB 3329 at 125 ug/disk after 24 hrs by disk diffusion assay; type: functional; conditions: read-out: Diameter of inhibition zone; procedure, shortened: as §2
Bacillus cereus [17] = assay: Antibacterial activity against Bacillus cereus NCIB 3329 at 500 ug/disk after 24 hrs by disk diffusion assay; type: functional; conditions: read-out: Diameter of inhibition zone; procedure, shortened: as §2
[18] = test system: Geobacillus stearothermophilus; assay: Antibacterial activity against Bacillus stearothermophilus NCA 1518 at 50 ug/disk after 24 hrs by disk diffusion assay; type: functional; conditions: read-out: Diameter of inhibition zone; procedure, shortened: as §2
Enterococcus faecalis [19] = assay: Antibacterial activity against Streptococcus faecalis NCIB 775 after 24 hrs by disk diffusion assay; type: functional, organism-based; procedure, shortened: as §2
Bacillus cereus [20] = assay: Antibacterial activity against Bacillus cereus NCIB 3329 at 10 ug/disk after 24 hrs by disk diffusion assay; type: functional; conditions: read-out: Diameter of inhibition zone; procedure, shortened: as §2
Staphylococcus aureus [21] = assay: Antibacterial activity against Staphylococcus aureus T-AQ 49/YF29 at 1000 ug/disk after 24 hrs by disk diffusion assay; type: functional; conditions: read-out: Diameter of inhibition zone; procedure, shortened: as §2
Staphylococcus aureus [22] = assay: Antibacterial activity against Staphylococcus aureus T-AQ 49/YF29 at 10 ug/disk after 24 hrs by disk diffusion assay; type: functional; conditions: read-out: Diameter of inhibition zone; procedure, shortened: as §2
Bacillus subtilis [23] = assay: Antibacterial activity against Bacillus subtilis NCIB 3610 at 25 ug/disk after 24 hrs by disk diffusion assay; type: functional; conditions: read-out: Diameter of inhibition zone; procedure, shortened: as §2
Staphylococcus aureus [24] = assay: Antibacterial activity against Staphylococcus aureus T-AQ 49/YF29 at 25 ug/disk after 24 hrs by disk diffusion assay; type: functional; conditions: read-out: Diameter of inhibition zone; procedure, shortened: as §2
Staphylococcus aureus [25] = assay: Antibacterial activity against Staphylococcus aureus T-AQ 49/YF29 at 50 ug/disk after 24 hrs by disk diffusion assay; type: functional; conditions: read-out: Diameter of inhibition zone; procedure, shortened: as §2

CC/C=C\C/C=C\C/C=C\CC#CCCCCC(=O)O [DICRANIN]
Activity (Bacillus cereus [1]): Active | Activity (Escherichia coli): inactive | zone of inhibition at 10 µg/disc (Enterococcus faecalis [2]): 6 mm | zone of inhibition at 50 µg/disc (Bacillus subtilis [3]): 11 mm | zone of inhibition at 75 µg/disc (Enterococcus faecalis [4]): 13 mm | zone of inhibition at 100 µg/disc (Bacillus subtilis [5]): 13 mm | Activity [6]: Active | Activity (Bacillus cereus [7]): Active | zone of inhibition at 250 µg/disc (Staphylococcus aureus [8]): 21 mm | zone of inhibition at 1000 µg/disc (Bacillus cereus [9]): 25 mm | zone of inhibition at 25 µg/disc [10]: 9 mm | zone of inhibition at 250 µg/disc (Bacillus subtilis [11]): 16 mm | Activity [12]: Active | Activity (Salmonella typhimurium): inactive | zone of inhibition at 500 µg/disc (Staphylococcus aureus [13]): 22 mm | zone of inhibition at 75 µg/disc (Bacillus cereus [14]): 11 mm | zone of inhibition at 100 µg/disc [15]: 16 mm | zone of inhibition at 125 µg/disc (Bacillus cereus [16]): 16 mm | zone of inhibition at 500 µg/disc (Bacillus cereus [17]): 22 mm | zone of inhibition at 50 µg/disc [18]: 11 mm | Activity (Enterococcus faecalis [19]): Active | zone of inhibition at 10 µg/disc (Bacillus cereus [20]): 0 mm | zone of inhibition at 1000 µg/disc (Staphylococcus aureus [21]): 23 mm | zone of inhibition at 10 µg/disc (Staphylococcus aureus [22]): 0 mm | zone of inhibition at 25 µg/disc (Bacillus subtilis [23]): 8 mm | zone of inhibition at 25 µg/disc (Staphylococcus aureus [24]): 0 mm | zone of inhibition at 50 µg/disc (Staphylococcus aureus [25]): 11 mm
